The values below come from ChEMBL document CHEMBL1137162, “The development of novel inhibitors of tumor necrosis factor-alpha (TNF-alpha) production based on substituted [5,5]-bicyclic pyrazolones” (Bioorg Med Chem Lett, 2004).

pIC50: −log10 of the molar value.

One assay deals with Rattus norvegicus. The assay is described as follows: Percent reduction in joint damage as compared to the control at 25 mg/Kg. It is filed as functional. The essentials:
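Rat iodoacetate osteoarthritis model; groups of 15 animals dosed orally BID (~every 12 h) for 7 days at 25 mg/kg or vehicle (2.5 mL/kg). Sacrifice on day 22; left joint disarticulated, fixed in 10% formalin 24–48 h, tibial cartilage surface imaged by image analysis. Joint damage expressed as % reduction versus vehicle; significance at P < 0.05.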
`COCC(C)Nc1nccc(-c2c(-c3ccc(F)cc3)c(=O)n3n2CC(OC)C3)n1` (racemic): the Reduction was determined as 28%.
Still for that read-out and setting: the same measure for `COC[C@H](C)Nc1nccc(-c2c(-c3ccc(F)cc3)c(=O)n3n2CC2(C3)OCCO2)n1`: 17%; for `C[C@H](Nc1nccc(-c2c(-c3ccc(F)cc3)c(=O)n3n2CC2(C3)OCCO2)n1)c1ccccc1`: 27%.
Compound `C[C@H](Nc1nccc(-c2c(-c3ccc(F)cc3)c(=O)n3n2CC2(C3)OCCO2)n1)C(C)(C)O` yielded a Reduction of 18%.

For another assay, the system named is THP-1. The assay is described as follows: inhibitory potency against human Tumor necrosis factor, alpha production in THP-1cells. In kind it is functional, cell-based. The gist of the method:
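Human monocytic THP-1 cells (2.0 × 10^5/well), duplicate cultures, preincubated 15 min with or without inhibitor over a concentration range, then stimulated with LPS (2 μg/mL). TNF-α released measured by ELISA 4 h after stimulation; cell viability after the 4 h incubation checked by MTS assay.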
A word on the pIC50: it is the negative decadic logarithm of the IC50, by convention in mol/L. A high value points to a low IC50. As to `O=c1c(-c2ccc(F)cc2)c(-c2ccnc(NCc3cccc(C(F)(F)F)c3)n2)n2n1CC1(C2)OCCO1`, the pIC50 was 6.71.
`COCC(C)Nc1nccc(-c2c(-c3ccc(F)cc3)c(=O)n3n2CC(OC)C3)n1` (racemic): the pIC50 was 7.82.
In turn, `C[C@@H](Nc1nccc(-c2c(-c3ccc(F)cc3)c(=O)n3n2CC(O)C3)n1)c1ccccc1` (stereo partly drawn) showed a pIC50 of 8.30.
The same measure, in the same setting: the same measure for `O=c1c(-c2ccc(F)cc2)c(-c2ccnc(NCc3ccccc3)n2)n2n1CC1(C2)OCCCO1`: 7.51; for `COC[C@H](C)Nc1nccc(-c2c(-c3ccc(F)cc3)c(=O)n3n2CC2(C3)OCCCO2)n1`: 7.44.
The same measure, in the same setting: as for `O=c1c(-c2ccc(F)cc2)c(-c2ccnc(NCc3ccccn3)n2)n2n1CC1(C2)OCCO1`, the figure is 6.83; as for `Cc1ccc(CNc2nccc(-c3c(-c4ccc(F)cc4)c(=O)n4n3CC3(C4)OCCO3)n2)cc1`, 6.53.
The same measure, in the same setting: as for `C[C@H](Nc1nccc(-c2c(-c3ccc(F)cc3)c(=O)n3n2CC2(C3)OCCCO2)n1)c1ccccc1`, the figure is 7.92; as for `O=c1c(-c2ccc(F)cc2)c(-c2ccnc(NCc3ccccc3)n2)n2n1CC1(C2)OCCO1`, 7.96.
With `O=c1c(-c2ccc(F)cc2)c(-c2ccnc(Oc3ccccc3)n2)n2n1CC(N1CCCCC1)C2` (stereo not drawn), the pIC50 is 6.53.
The same measure, in the same setting: the same measure for `O=c1c(-c2ccc(F)cc2)c(-c2ccnc(NCc3cccnc3)n2)n2n1CC1(C2)OCCO1`: 6.37.
Turning to `O=c1c(-c2ccc(F)cc2)c(-c2ccnc(NCc3ccc(C(F)(F)F)cc3)n2)n2n1CC1(C2)OCCO1`, the pIC50 is 6.00.
Still for that read-out and setting: as for `O=c1c(-c2ccc(F)cc2)c(-c2ccnc(NCc3ccc(F)cc3)n2)n2n1CC1(C2)OCCCO1`, the figure is 6.20.
Same read-out and setting: as for `Cc1ccccc1CNc1nccc(-c2c(-c3ccc(F)cc3)c(=O)n3n2CC2(C3)OCCO2)n1`, the figure is 7.72.
Same read-out and setting: the same measure for `O=c1c(-c2ccc(F)cc2)c(-c2ccnc(NCc3ccc(F)cc3)n2)n2n1CC1(C2)OCCO1`: 6.54; for `O=c1c(-c2ccc(F)cc2)c(-c2ccnc(NCc3cccc(F)c3)n2)n2n1CC1(C2)OCCO1`: 7.89; for `O=c1c(-c2ccc(F)cc2)c(-c2ccnc(Oc3ccccc3)n2)n2n1CC(N1CCOCC1)C2` (stereo not drawn): 6.50.
Turning to `O=c1c(-c2ccc(F)cc2)c(-c2ccnc(NCc3ccncc3)n2)n2n1CC1(C2)OCCO1`, the pIC50 was 6.00.
On to `COC(=O)OC1Cn2c(-c3ccnc(Oc4ccccc4)n3)c(-c3ccc(F)cc3)c(=O)n2C1` (stereo not drawn), for which the pIC50 was 6.74. Against the preceding compound, the pIC50 is 0.74 log units higher.
The same measure, in the same setting: as for `O=c1c(-c2ccc(F)cc2)c(-c2ccnc(Oc3ccccc3)n2)n2n1CC(N1CCNCC1)C2` (stereo not drawn), the figure is 6.30; as for `COCC(C)Nc1nccc(-c2c(-c3ccc(F)cc3)c(=O)n3n2CC(OC)C3)n1` (single isomer, unassigned), 7.70.
In turn, `O=c1c(-c2ccc(F)cc2)c(-c2ccnc(NCc3ccccc3F)n2)n2n1CC1(C2)OCCO1` showed a pIC50 of 8.10.
On the same count and under the same terms, as for `Nc1ccc(CNc2nccc(-c3c(-c4ccc(F)cc4)c(=O)n4n3CC3(C4)OCCO3)n2)cc1`, the figure is 6.79; as for `O=c1c(-c2ccc(F)cc2)c(-c2ccnc(NCc3ccccc3C(F)(F)F)n2)n2n1CC1(C2)OCCO1`, 7.77; as for `COC[C@H](C)Nc1nccc(-c2c(-c3ccc(F)cc3)c(=O)n3n2CC2(C3)OCCO2)n1`, 7.44.
Still for that read-out and setting: the same measure for `CN(C)C1Cn2c(-c3ccnc(Oc4ccccc4)n3)c(-c3ccc(F)cc3)c(=O)n2C1` (stereo not drawn): 6.75; for `C[C@H](Nc1nccc(-c2c(-c3ccc(F)cc3)c(=O)n3n2CC2(C3)OCCO2)n1)c1ccccc1`: 8.70; for `COC[C@H](C)Nc1nccc(-c2c(-c3ccc(F)cc3)c(=O)n3n2CC(OC)C3)n1` (stereo partly drawn): 7.89.
Consider `Nc1ccccc1CNc1nccc(-c2c(-c3ccc(F)cc3)c(=O)n3n2CC2(C3)OCCO2)n1`, for which the pIC50 was 7.00.
`O=c1c(-c2ccc(F)cc2)c(-c2ccnc(Oc3ccccc3)n2)n2n1CC(N1CCCC1)C2` (stereo not drawn) showed a pIC50 of 6.49.
Same read-out and setting: the same measure for `C[C@H](Nc1nccc(-c2c(-c3ccc(F)cc3)c(=O)n3n2CC2(C3)OCCO2)n1)C(C)(C)O`: 8.05.
`O=c1c(-c2ccc(F)cc2)c(-c2ccnc(Oc3ccccc3)n2)n2n1CC1(C2)OCCO1` showed a pIC50 of 7.42. This pIC50 is 0.63 log units lower than that of the compound before.
As to `Cc1cccc(CNc2nccc(-c3c(-c4ccc(F)cc4)c(=O)n4n3CC3(C4)OCCO3)n2)c1`, the pIC50 was 7.40.
Still for that read-out and setting: as for `O=c1c(-c2ccc(F)cc2)c(-c2ccnc(Oc3ccccc3)n2)n2n1CC1(C2)OCCCO1`, the figure is 7.16.
